# Source: PubChem BioAssay (several laboratories)
# Lipid droplet = hepatic lipid droplet formation modulation. actives 0.4% (n = 240,000). AID 1656. inhibition, % at 6.5 µM. AML12 mouse hepatocytes, oleate lipid droplets, BODIPY imaging;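 active means lipid droplet intensity inhibited by at least 50%, with more than 500 cells counted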
#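 material = mouse AML12 hepatocyte cell line, fixed after treatment | also added = 100 µM oleic acid challenge | doses = compound at 6.5 µM only | schedule = overnight exposure | technique = Image-based BODIPY and DAPI two-channel analysis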
# 697 NFkB inh = lowers PMA/ionomycin-induced NF-kB signal in 697 B cells; 697 B-cell NF-kB luciferase reporter, 16 h; actives 0.33% (n = 330,000); inhibition, % at 4 µM; in the data active means inhibition above about 35%
# aSyn UTR inh = 5' untranslated region of α-synuclein, MLPCN primary screen; AID 1813; inhibition, % (tested at 7.5 µM); actives 0.82% (n = 300,000); alpha-synuclein 5'UTR reporter, inhibitor activity; in the data active means inhibition above about 60%;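 further: H4 neuroglioblastoma cells stably carrying SNCA 5'UTR luciferase fusion; 0% = DMSO wells and 100% = positive control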
# Jurkat NFkB inh = lowers PMA/ionomycin-induced NF-kB signal in Jurkat cells; actives 0.53% (n = 330,000); PMA/ionomycin-induced NF-kB luciferase reporter, luminescence; inhibition, % at 4 µM; in the data active means inhibition above about 50%
# APP transl inh = APP translation inhibition; SH-SY5Y APP 5'UTR-luciferase reporter, luminescence; inhibition, % at 2 µM; actives 0.82% (n = 190,000); AID 1285;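 active means inhibition above a set limit, derived from the sample mean plus 3 SD, cut at about 45% in these data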
# TAG inh = reduces triacylglycerol accumulation in H9c2 cells | Nile Red lipid (TAG) fluorescence; cells loaded with 200 µM oleic acid | inhibition, % at 12.5 µM | actives 0.66% (n = 230,000);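 active means pattern-corrected inhibition of lipid staining of at least 50% with the nuclear-stain viability signal not falling by more than 50%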;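 further: 0% = DMSO wells and 100% = triacsin C control wells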
# Hep lipid conf = hepatic lipid droplet formation inhibition, confirmed. inhibition, % at 5.2 µM. actives 65% (n = 870). shares compounds with Lipid droplet. AML12 mouse hepatocytes, BODIPY lipid droplet imaging; droplets induced with 100 µM oleic acid;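 active means inhibition of lipid droplet metric at least 50%, with more than 300 cells in each of four replicates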;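 further: plate controls were DMSO with oleic acid for no effect and 5 µM Triacsin-C for full effect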
# AML12 cytotox = toxic to AML12 mouse hepatocytes in counter-screen | z-score at 5 µM | shares compounds with Lipid droplet | DAPI nuclear morphology cytotoxicity imaging; active compounds read high; cells fed 100 µM oleate overnight | actives 3% (n = 870) | AID 463200; in the data active means z-score above about 6.3;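 further: compound exposure lasted overnight at 37 °C before fixation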
# AML12 tox ATP = confirmation of cytotoxicity in AML12 mouse hepatocytes | cytotoxicity, % at 50 µM | AML12 mouse hepatocyte viability, ATP luminescence; cells loaded with 100 µM oleic acid | 530 tested, under 10 active | shares compounds with Lipid droplet;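 active means cytotoxicity above 50% in each of four replicates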;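 further: compound exposure lasted overnight at 37 °C before the ATP read; 0% = DMSO-treated cells and 100% = wells with no cells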
# The depositor's hits bear a star; · = no result given. The list is not random: actives were taken first. Their share in the collection is about 1.9%.
SMILES,Lipid droplet,697 NFkB inh,aSyn UTR inh,Jurkat NFkB inh,APP transl inh,TAG inh,Hep lipid conf,AML12 cytotox,AML12 tox ATP
COc1ccc2nc(NCc3ccccc3)[nH]c2c1,0,-32,-80,8,-18,·,·,·,·
CCOC(=O)C1=C(C)n2c(s/c(=C3\C(=O)Nc4ccccc43)c2=O)=NC1c1ccc(OC)cc1 (stereo unspecified),80*,-1,-38,2,0,3,24,-0.28,·
COc1cccc(CNCc2ccc(OC)cc2OC)c1,6,-1,4,4,·,9,·,·,·
Cn1c(N)c(C#N)c(-c2ccccc2)c(C#N)c1=O,·,·,·,·,·,-1,·,·,·
Cc1cc(C(c2ccc(O)cc2)c2cc(C)c(O)cc2C)c(C)cc1O,56*,3,-13,-15,·,-10,21,-0.96,·
Cc1cccc(N(Cc2cc(=O)[nH]c3ccccc23)C(=O)CCl)c1,55*,-55,2,7,·,·,80*,0.32,·
COc1ccc(-c2noc(N3CCC(C(=O)Nc4ccccc4F)CC3)n2)cc1,-5,24,-10,10,·,0,·,·,·
CCOc1ccc(CCNC(=O)COC(=O)c2cccnc2OCC)cc1OCC,98*,-53,16,9,-7,·,105*,-0.53,9
Cc1cc(C)n2nc(C(=O)N/N=C/c3c4ccccc4cc4ccccc34)nc2n1,66*,1,-12,8,-10,·,103*,0.3,38
Cc1cccc2sc(NC(=O)CN(C)S(=O)(=O)c3cccs3)nc12,56*,3,8,4,1,35,95*,-0.78,9
CC(C)c1cc(C(F)(F)F)n2nc(C(=O)Nc3ccc(-n4cnnn4)cc3)cc2n1,-12,10,4,-1,·,10,·,·,·
COc1ccccc1N1CCN(C(=O)Cn2ncc3c([nH]c4ccccc43)c2=O)CC1,52*,-3,12,16,·,·,71*,-1.5,8
COc1ccccc1NS(=O)(=O)c1ccc(-c2cnc(C3CC3)o2)cc1,-250,-25,-10,48,·,·,·,·,·
CCOc1ccc(CCNC(=O)CSc2cc(=O)n(C)c3ccccc23)cc1OCC,98*,8,31,12,·,·,106*,-0.049,14
COc1cccc(C2=Nn3c(nnc3-c3ccccc3O)SC2)c1,29,-22,11,5,-3,8,·,·,·
COc1cc(N2CCCC2)c(OC)cc1/C=C(/C#N)c1ccc(F)cc1,50*,5,-31,-4,0,-13,41,0.66,·
CN(CC(=O)Nc1cccc(F)c1)CC(=O)N(C)CC(=O)Nc1ccccc1Br,·,13,·,15,·,-8,·,·,·
Cc1cc(C(=O)OC(C)C(=O)Nc2nc(-c3ccccc3)cs2)c(C)o1 (stereo unspecified),87*,-26,-19,-22,-6,·,111*,-0.8,4
CC(=O)c1nnn(-c2cccc([N+](=O)[O-])c2)c1C,-2,17,-8,-1,2,-13,·,·,·
Cc1cc2nn(-c3ccc(Cl)cc3)nc2cc1N,62*,-44,18,-53,·,·,73*,0.24,49
O=S(=O)(N/N=C/c1cn(Cc2ccccc2)c2ccccc12)c1ccccc1,·,-33,53,-8,12,·,·,·,·
COc1cc2c(cc1OC)C(C)N(C(=O)c1c(C)noc1C)CC2 (stereo unspecified),10,2,-25,22,·,10,·,·,·
Cc1cc(C)cc(NC(=O)CSc2nc3ccccc3nc2N2CCCC2)c1,70*,5,31,23,·,41,107*,-0.28,17
CCCCSCCCNC(=O)c1ccc2c(c1)N(CC)C(=O)c1ccccc1S2=O (stereo unspecified),60*,6,3,-2,·,·,88*,0.053,14
O=C(Nc1nc(-c2ccccc2)cs1)C1CCCCN1S(=O)(=O)c1ccc(Cl)cc1 (stereo unspecified),62*,-7,-24,2,39,·,91*,-0.081,2
SMILES,Lipid droplet,697 NFkB inh,aSyn UTR inh,Jurkat NFkB inh,APP transl inh,TAG inh,Hep lipid conf,AML12 cytotox,AML12 tox ATP
CCC(C(=O)NCc1cccc(C)c1)n1nc(C)c2c(C)n(-c3ccccc3)nc2c1=O (stereo unspecified),64*,-10,-7,13,·,·,78*,-0.53,22
CCOC(=O)n1cc(-c2cnc(CNC(=O)C(C)(c3ccccc3)c3ccccc3)o2)c2ccccc21,59*,-3,3,9,15,·,90*,0.61,·
COc1ccc(C(C(=O)NC(C)(C)C)N(Cc2ccccc2)C(=O)CCC(=O)Nc2cc(C)on2)cc1 (stereo unspecified),66*,9,16,9,-2,·,70*,-0.48,7
COc1ccc(CCN2C(=O)CC(N3CCOCC3)C2=O)cc1OC (stereo unspecified),51*,16,·,-9,3,-5,25,-0.31,·
Cc1cccc(NC(=O)CSc2nc3ccccc3nc2N2CCCC2)c1C,55*,-6,-3,-17,·,32,63,-0.26,·
CC(=O)Nc1ccc(-c2csc(NC(=O)Cc3ccccc3F)n2)cc1,58*,6,-50,-12,·,·,75*,-0.2,-5
Cc1ccc(C)c(S(=O)(=O)Nc2ccc(C(=O)N3CCCCC3)cc2)c1,-20,-11,-12,-1,·,11,·,·,·
COc1ccccc1OCC(=O)NNC(=O)C(=O)N1CCCC1,-5,-6,-3,11,-21,·,·,·,·
CN(C(=O)COC(=O)c1ccccc1Cc1ccccc1)C1CCS(=O)(=O)C1 (stereo unspecified),0,-3,10,13,·,3,·,·,·
OC(COc1ccc2cc(Br)ccc2c1)Cn1ccnc1 (stereo unspecified),53*,-5,-3,1,·,·,27,-0.39,·
c1ccc(-c2cn3ccccc3n2)cc1,·,·,·,·,·,13,·,·,·
Cc1cccc(NC(=O)C(C)OC(=O)CNC(=O)C2CCCCC2)c1 (stereo unspecified),·,·,·,·,·,6,·,·,·
